An excerpt weighted towards active compounds, which were near 1.5% of everything screened.
EBI2 block: EBI2 receptor antagonists, beta-arrestin recruitment, primary screen, cell-based, luminescence, 7a,25-OHC stimulation, uHTS; 7a,25-OHC stimulated; inhibition, % at 5 µM; actives 0.81% (n = 360,000); in the data active means inhibition above about 38%;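 further: enzyme fragment complementation signal reports receptor beta-arrestin coupling in cells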
CXCR6 block: CXCR6 receptor inhibitors, primary screen, cell-based, beta-arrestin, luminescence, CHO-K1 PathHunter, 1536-well; inhibition, % at 20 µM; actives 0.36% (n = 360,000); in the data active means inhibition above about 34%, passing the limit was not always enough;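 further: antagonist mode with CXCL16 agonist at 10 nM final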
APJ antag: antagonists of human apelin receptor APJ, primary screen, CHO-K1 cells, beta-arrestin complementation, luminescence. P35414. inhibition, % at 20 µM. actives 0.32% (n = 330,000). AID 2521, 2010;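 active means inhibition above about 40% at 20 µM, limit read from the data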;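 further: cells challenged with 10 nM apelin-13 agonist together with compound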
CCR6 antagonist: CCR6 receptor antagonists, primary screen, cell-based, CHO-K1, luminescence, beta-arrestin, uHTS | CHO-K1 CCR6 PathHunter beta-arrestin, CCL20-stimulated | inhibition, % at 20 µM | actives 0.49% (n = 340,000);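 active means compounds whose inhibition of the agonist-driven luminescence signal at 20 µM reaches about 50%, limit read from the data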;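 further: cells stimulated with CCL20 at 14 nM final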
Target sequence (P51684 whole entry, looked up): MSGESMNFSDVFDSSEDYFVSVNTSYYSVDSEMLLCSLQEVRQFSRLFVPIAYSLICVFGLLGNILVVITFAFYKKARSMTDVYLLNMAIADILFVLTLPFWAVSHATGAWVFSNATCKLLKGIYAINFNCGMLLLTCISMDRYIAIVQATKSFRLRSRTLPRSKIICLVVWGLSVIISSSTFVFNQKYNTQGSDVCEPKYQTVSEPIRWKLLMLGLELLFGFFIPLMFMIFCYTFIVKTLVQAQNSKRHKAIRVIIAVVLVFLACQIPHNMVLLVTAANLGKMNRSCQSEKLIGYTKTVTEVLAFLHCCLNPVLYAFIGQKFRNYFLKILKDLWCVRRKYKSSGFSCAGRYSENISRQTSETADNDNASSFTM
APJ ag: agonists of human apelin receptor APJ, primary screen, CHO-K1 cells, PathHunter beta-arrestin, luminescence | activation, % at 20 µM | AID 2520, 2010 | P35414 | 0% DMSO wells, 100% apelin | actives 0.11% (n = 330,000);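 active means activation more than six SD over the plate average, tested at 20 µM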
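Material: engineered CHO-K1 APJ arrestin reporter cells; amount: 1000 CHO-K1 reporter cells seeded per well; incubation: compound stimulation 90 min at 25 °C, detection 60 min; signal: luminescent beta-gal fragment complementation, chemiluminescent substrate; read-out basis: APJ agonist activity; controls: DMSO-only wells as negative, 10 nM Apelin-13 as positive control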
APJ antag conf: APJ antagonists blocking beta-arrestin recruitment, confirmation, cell-based, luminescence, single concentration, uHTS hits; inhibition, % at 20 µM; shares compounds with APJ antag; actives 66% (n = 950); antagonist mode; AID 2766, 2010; in the data active means inhibition above about 50%
Each line names hits and unclear results; the compound was inactive in the other large screens (follow-up assays come after a bar, where shown).

Cc1cc(C(=O)OCC(=O)NCCC(C)C)c2ccccc2n1	none
O=C(N/N=C/c1cc(Cl)cc([N+](=O)[O-])c1O)NC12CC3CC(CC(C3)C1)C2	APJ antag 42 | APJ antag conf 70
CCc1nnc(NS(=O)(=O)c2ccc(NC(=O)c3cccc(OC)c3)cc2)s1	none
COc1cc(CCCN2CCNC[C@@H]2Cc2ccccc2)cc(OC)c1OC	none
O=C(Oc1c(Cl)cc(Cl)c2cccnc12)c1cccs1	none
CC12CCC(C(=O)N(NC(=O)c3ccccc3Cl)C1=O)C2(C)C (stereo not drawn)	none
COc1ccccc1C(=O)NC(=O)COC(=O)Cn1[nH]c(=O)c2ccccc2c1=O	none
O=C1COC(c2ccccc2O)=NN1CCCl	none (no result: APJ antag, CCR6 antagonist, APJ ag)
S=C(N/N=C/c1ccc(Cl)cc1)N1CCOCC1	APJ antag 41, CCR6 antagonist 55 | APJ antag conf 60
ON1C(c2ccccc2C(F)(F)F)N(O)[C@H]2CCCC[C@H]21 (stereo partly drawn)	APJ antag 40 | APJ antag conf inactive
Nc1ncnc2c1ncn2C1OCC(O)C1O (stereo not drawn)	none (no result: APJ antag, CCR6 antagonist, APJ ag)
C=CCN1C(=O)/C(=C/C=C2/N(CC)c3ccc(S(=O)(=O)N(C)C)cc3N2CC)SC1=S	APJ antag 52, CCR6 antagonist 64 | APJ antag conf 107
COc1ccc(N(CC(=O)NCCSc2ccccn2)S(=O)(=O)c2ccccc2)c(OC)c1	none
Cc1ccc(S(=O)(=O)N2Cc3ccccc3CC2C(=O)N(C)C)cc1 (stereo not drawn)	none (no result: APJ antag, CCR6 antagonist, APJ ag)
O=C(CCN1C(=O)C2C3CC(C(Br)C3Br)C2C1=O)OCC(=O)c1cccc([N+](=O)[O-])c1 (stereo not drawn)	APJ antag 59, CCR6 antagonist 55 | APJ antag conf 100
COc1ccc(OC)c(C(=O)c2ccc(C(=O)Nc3ccccc3)cc2)c1	none
O=[N+]([O-])c1ccccc1N/N=C/c1c[nH]c2ccccc12	APJ antag 44 | APJ antag conf 104
COCCNCc1ccccc1[N+](=O)[O-]	none
O=c1c2cc([N+](=O)[O-])cc([N+](=O)[O-])c2[nH]n1-c1ccccc1	APJ antag 41, CCR6 antagonist 56 | APJ antag conf 76
CCOC(=O)C(C(=O)OCC)c1cc(Br)c2noc3c2c1C(=O)c1ccccc1-3	CXCR6 block 78, APJ antag 41, CCR6 antagonist 83 | APJ antag conf 105
CC(OC(=O)c1ccc(Cl)c(S(N)(=O)=O)c1)C(=O)NCc1ccc2c(c1)OCO2 (stereo not drawn)	none
O=C(NN1C(=O)/C(=C\c2ccc(O)c([N+](=O)[O-])c2)SC1=S)c1ccccc1Cl	APJ antag 55, CCR6 antagonist 60 | APJ antag conf 102
COc1cccc(Nc2ccc([N+](=O)[O-])c3nonc23)c1	APJ antag 40.8 | APJ antag conf 68.3
O=C(NNc1ccc(-c2csnn2)cc1)c1cc(Cl)cc(Cl)c1	APJ antag 54 | APJ antag conf 65
CCOC(=O)[C@]12CCCC=C1N(Cc1ccc(Cl)cc1Cl)C(=O)[C@H](CC(=O)N1CCN(C(=O)c3ccco3)CC1)C2	none (no result: APJ antag, CCR6 antagonist, APJ ag)
Cc1ccccc1NC(=O)CSc1nc2ccccc2c(=O)n1C	none
O=C(C=Cc1ccccn1)c1ccccc1	none (no result: APJ antag, APJ ag)
Cc1ccc(-c2ccc3c(c2)O[C@H](CN(C)C(=O)Nc2ccc(C(F)(F)F)cc2)[C@H](C)CN([C@H](C)CO)S3(=O)=O)cc1	none (no result: APJ antag, CCR6 antagonist, APJ ag)
COc1ccc2cc(C)c3nnc(SCc4cccnc4)n3c2c1	APJ antag 40 | APJ antag conf inactive
CC(C)NC(=O)c1sc2nc(-c3cccs3)cc(-c3cccs3)c2c1N	APJ antag 42 (no result: EBI2 block, CXCR6 block) | APJ antag conf inactive
O=C(CCC(=O)Nc1ccc(Br)cc1)N/N=C/c1cc([N+](=O)[O-])ccc1O	APJ antag 42, CCR6 antagonist 65 | APJ antag conf inactive
CCOC(=O)Cn1cc(/C=C/[N+](=O)[O-])c2ccccc21	none
CCOc1ccc(NC(=O)CC2C(=O)N(CC)C(=S)N2CCN2CCOCC2)cc1 (stereo not drawn)	APJ antag 46 | APJ antag conf inactive
CN(Cc1c(O)ccc2c1oc(=O)c1ccccc12)C1CCCCC1	APJ antag 46.5 | APJ antag conf inactive
Cc1ccc(-c2cc3nc(-c4ccccc4)cc(N)n3n2)cc1	none
COc1ccc(S(=O)(=O)Nc2ccc3c(c2)C(=O)N([C@H](C)CO)C[C@H](C)[C@@H](CN(C)C(=O)Nc2ccccc2)O3)cc1	none
Clc1ccc(-c2nn3c(-c4ccccc4)nnc3s2)cc1	APJ antag 43 | APJ antag conf inactive
Cn1nccc1C(=O)Oc1ccc(/C=N/NC(=O)c2ccccc2O)cc1	none
O=C(CNC(=O)c1ccc(Br)o1)OCC(=O)c1cccc([N+](=O)[O-])c1	APJ antag 62, CCR6 antagonist 83 | APJ antag conf 62
CC(OC(=O)c1ccc(NC(=O)CC#N)cc1)C(=O)Nc1nc(-c2ccccc2)cs1 (stereo not drawn)	none
Cn1c(=O)c2c(nc(N3CCNCC3)n2Cc2cccc3ccccc23)n(C)c1=O	CXCR6 block 47, APJ antag 57, CCR6 antagonist 62 | APJ antag conf 99
CC(=O)Nc1ccc(NC(=O)CCC(=O)OCC(=O)c2cccc([N+](=O)[O-])c2)cc1	APJ antag 47.2 | APJ antag conf 86.4
CCCn1nc([N+](=O)[O-])c(C(C#N)c2nc3ccccc3s2)c(Cl)c1=O (stereo not drawn)	APJ antag 61.9, CCR6 antagonist 50.5 | APJ antag conf 66.2
O=C(/C=C/c1ccc2ccccc2n1)N1CCN(c2ccccc2)CC1	none
O=C1C=C(N2CCOCC2)CO1	APJ antag 42 | APJ antag conf inactive
O=C(Cc1ccc(F)cc1)OCC(=O)c1cc2ccccc2o1	APJ antag 77, CCR6 antagonist 89 | APJ antag conf 90
CN(C)c1ccc(/C=C2\C(=N)N3C(=NC2=O)Sc2cc(S(C)(=O)=O)ccc23)cc1	APJ antag 53 (no result: EBI2 block, CXCR6 block, CCR6 antagonist) | APJ antag conf inactive
C=CCNc1oc(Cc2cccc3ccccc23)nc1C#N	none
Cc1ccc2c(c1)nnn2C1CCN(CC(=O)NCCc2nc3ccccc3[nH]2)CC1	APJ antag 41, CCR6 antagonist 57 | APJ antag conf 60
CC(=O)N1CCCC(C)(C(=O)Nc2cccc(OC(C)C)c2)C1 (stereo not drawn)	none (no result: APJ antag, CCR6 antagonist, APJ ag)
CCCc1cc(=O)oc2cc(OCC(=O)N3CC[C@@]4(O)CCCC[C@H]4C3)ccc12	none (no result: APJ antag, CCR6 antagonist, APJ ag)

High-throughput results as filed in PubChem BioAssay.
